The structures appear in SMILES notation. Some results are limits rather than exact numbers.

What all share (assay type): functional, cell-based
The subject of one assay is A549. As to the kind of experiment: Cytotoxicity against human A549 cells after 72 hrs by MTT assay. The following applies: A549, 72 h. The method in brief: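 Compounds were dissolved in DMSO, diluted into FBS-free medium and tested at 5 × 10⁻⁵, 10⁻⁵, 10⁻⁶ and 10⁻⁷ M for 72 h. MTT was added for 3 h, formazan dissolved in DMSO and read at 590 nm. Triplicates; IC50 derived graphically from % viability loss versus untreated controls.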
A general note: Tetrazolium dyes change colour on reduction, which living cells bring about.

Assay [1] is described as follows: Cytotoxicity against human KB3-1 cells after 72 hrs by MTT assay. The settings on record: KB 3-1, 72 h. The method in brief:
(§1)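 Cells grown in RPMI-1640 with 10% FBS, 2 mM L-glutamine and gentamicin; seeded at 1 × 10⁴ cells/well and left to attach overnight at 37 °C, 5% CO₂. Compounds were dissolved in DMSO, diluted into FBS-free medium and tested at 5 × 10⁻⁵, 10⁻⁵, 10⁻⁶ and 10⁻⁷ M for 72 h. MTT was added for 3 h, formazan dissolved in DMSO and read at 590 nm. Triplicates; IC50 derived graphically from % viability loss versus untreated controls.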

Assay [2] is described as follows: Cytotoxicity against human multi drug resistant subclone KB 8.5 cells after 72 hrs by MTT assay. The method in brief: as §1
Assay [3] is described as follows: Cytotoxicity against human Caov3 cells after 72 hrs by MTT assay. The settings on record: Caov-3, 72 h. The method in brief:
as §1

Turning to `CCOP(=O)(OCC)N1C/C(=C\c2cccnc2)C(=O)/C(=C/c2cccnc2)C1`, the IC50 (in general, the concentration that inhibits the measured activity by half) in the assay on A549 was determined as 10.4 µM; in assay [1], 5 µM; in assay [2], 5.3 µM; in assay [3], 8.1 µM.
In the same order, the values of `CCOP(=O)(CCCCN1C/C(=C\c2cccnc2)C(=O)/C(=C/c2cccnc2)C1)OCC` are 15.4 µM, 6.1 µM, 9.5 µM and 6.2 µM.
In the same order, the values of `CCOP(=O)(CCN1C/C(=C\c2cccnc2)C(=O)/C(=C/c2cccnc2)C1)OCC` are greater than 40 µM, greater than 40 µM, greater than 40 µM and greater than 40 µM.
In the same order, the values of `CN1C/C(=C\c2cccnc2)C(=O)/C(=C/c2cccnc2)C1` are greater than 20 µM, 20.2 µM, 40.4 µM and greater than 20 µM.
`COc1cccc2c1C(=O)c1c(O)c3c(c(O)c1C2=O)C[C@@](O)(C(=O)CO)C[C@@H]3O[C@H]1C[C@H](N)[C@H](O)[C@H](C)O1` [DOXORUBICIN] showed an IC50 in assay [2] of 3.3 µM.
In the case of `CN1C/C(=C\c2ccncc2)C(=O)/C(=C/c2ccncc2)C1`, the IC50 was 4.2 µM in the assay on A549, 3 µM in assay [1], 7.4 µM in assay [2] and 5.1 µM in assay [3].
In the case of `CCOP(=O)(OCC)N1C/C(=C\c2ccncc2)C(=O)/C(=C/c2ccncc2)C1`, the IC50 in the assay with A549 stood at 8.2 µM; in assay [1] it was 2.1 µM; in assay [2], 5.1 µM; in assay [3], 4.3 µM.
As to `O=C1/C(=C/c2ccncc2)CNC/C1=C\c1ccncc1`, the IC50 came out at 10.3 µM in the assay with A549, 5 µM in assay [1], 8.5 µM in assay [2] and 6 µM in assay [3].
Take `N[C@@H](Cc1ccc(N(CCCl)CCCl)cc1)C(=O)O`: it took 50 µM to reach half-maximal inhibition in assay [3] (IC50).
In the case of `O=C1/C(=C/c2cccnc2)CNC/C1=C\c1cccnc1`, the IC50 in the assay with A549 came to 11.1 µM; in assay [1], 24.4 µM; in assay [2] it was 30 µM; in assay [3], 9.2 µM.

The record behind these values is ChEMBL document CHEMBL1629420, “Structure-cytotoxicity relationship in a series of N-phosphorus substituted E,E-3,5-bis(3-pyridinylmethylene)- and E,E-3,5-bis(4-pyridinylmethylene)piperid-4-ones” (Eur J Med Chem, 2010).
